{"source": "ChEMBL document CHEMBL4138315", "about": "“Synthesis and Evaluation of a Novel Bivalent Selective Antagonist for the Mu-Delta Opioid Receptor Heterodimer that Reduces Morphine Withdrawal in Mice” (J Med Chem, 2018)", "key": {"Mus musculus [1]": {"system": "Mus musculus", "test": "Antinociceptive activity in icv dosed CD1 mouse assessed as reduction in CYM51010-induced nociception pretreated for 5 mins followed by CYM51010 injection measured up to 2 hrs by tail flick assay", "assay_type": "functional"}, "Homo sapiens [2]": {"species_on_record": "Homo sapiens", "test": "Selectivity ratio of KiH for human mu-delta opioid receptor heterodimer expressed in CHO cell membranes to Ki for human DOR expressed in CHO cell membranes", "assay_type": "cell-based"}, "Mu-type opioid receptor [3]": {"target": "T1, Mu-type opioid receptor (Homo sapiens, UniProt P35372)", "T1 sequence (P35372 whole entry)": "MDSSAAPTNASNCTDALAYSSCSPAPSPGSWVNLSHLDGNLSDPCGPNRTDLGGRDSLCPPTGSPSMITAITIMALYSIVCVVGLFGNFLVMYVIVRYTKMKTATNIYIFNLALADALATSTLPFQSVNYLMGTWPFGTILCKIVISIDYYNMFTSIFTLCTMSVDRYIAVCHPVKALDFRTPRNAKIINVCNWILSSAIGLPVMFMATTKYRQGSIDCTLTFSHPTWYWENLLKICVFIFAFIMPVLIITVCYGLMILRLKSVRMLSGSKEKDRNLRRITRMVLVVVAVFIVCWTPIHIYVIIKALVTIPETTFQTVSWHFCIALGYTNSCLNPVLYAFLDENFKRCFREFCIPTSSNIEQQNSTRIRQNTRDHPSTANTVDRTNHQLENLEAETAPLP", "test": "Displacement of [3H]-diprenorphine from human MOR expressed in CHO cell membranes after 80 mins by scintillation counting analysis", "details": "cho", "in_short": "(§1)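 Competition binding on MOR-, DOR- or MDOR-CHO membranes used a fixed 3H-diprenorphine level against competitor concentration curves; 30°C, 80 min, GF/B filtration, scintillation counting. Nonspecific binding defined with 500 nM each DMT-Tic-Ala-OH and CTAP. Ki was derived from IC50 and the 3H-diprenorphine KD in each line; MDOR data fitted with a 2-site model. N = 3-4, mean ± SEM.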"}, "[4]": {"target": "T2, Delta-type opioid receptor (Homo sapiens, UniProt P41143)", "T2 sequence (P41143 whole entry)": "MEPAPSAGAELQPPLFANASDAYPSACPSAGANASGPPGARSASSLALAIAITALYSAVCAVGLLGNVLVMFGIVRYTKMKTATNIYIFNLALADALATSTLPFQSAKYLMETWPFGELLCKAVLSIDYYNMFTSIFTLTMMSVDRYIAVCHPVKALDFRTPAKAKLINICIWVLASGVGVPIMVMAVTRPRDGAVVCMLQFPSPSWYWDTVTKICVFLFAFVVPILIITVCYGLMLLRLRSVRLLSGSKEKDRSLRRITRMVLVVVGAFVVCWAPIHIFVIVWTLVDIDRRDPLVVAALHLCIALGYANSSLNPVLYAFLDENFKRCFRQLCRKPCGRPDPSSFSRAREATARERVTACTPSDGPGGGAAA", "test": "Antagonist activity at human DOR expressed in CHO cell membranes assessed as inhibition of CYM51010-induced [35S]-GTPgammaS binding preincubated for 5 mins followed by CYM51010 and [35S]-GTPgammaS addition measured after 80 mins", "assay_type": "functional", "details": "cho", "in_short": "(§2)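 Membranes from CHO cells stably expressing human opioid receptor (N-terminal tagged) were preincubated 5 min with antagonist concentration curves, then given 1 µM CYM51010 and 0.1 nM 35S-GTPγS; 30°C, 80 min, GF/B filtration, scintillation counting. Normalized to CYM51010 alone (100%) and vehicle (0%). Fits: 1-site for MOR/DOR (IC50), 2-site for MDOR (IC50HIGH). N = 3-4, duplicate, mean ± SEM.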"}, "[5]": {"target": "T3, Opioid receptors; mu & delta (Homo sapiens, UniProt P41143+P35372)", "T3 sequence (P35372 whole entry, looked up)": "as the sequence (P35372 whole entry) above", "T3 sequence (P41143 whole entry, looked up)": "as the sequence (P41143 whole entry) above", "test": "Antagonist activity at human mu-delta opioid receptor heterodimer expressed in CHO cell membranes assessed as inhibition of DAMGO-induced [35S]-GTPgammaS binding preincubated for 5 mins followed by DAMGO and [35S]-GTPgammaS addition measured after 80 mins", "assay_type": "functional", "in_short": "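MDOR-CHO membranes were preincubated 5 min with antagonist concentration curve, then 1 µM DAMGO and 0.1 nM 35S-GTPγS were added. Incubated 30°C, 80 min; filter harvest, scintillation counting. Normalized to agonist alone and vehicle. N = 3 independent experiments in duplicate.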"}, "Mus musculus [6]": {"system": "Mus musculus", "test": "Effect on tail flick response in CD1 mouse up to 10 nmol, icv measured up to 2 hrs", "assay_type": "ADME, organism-based", "details": "in vivo, icv_or_intrathecal", "in_short": "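Naïve male CD-1 mice were given a dose range up to 10 nmol icv, 5 min before icv vehicle in place of agonist. Tail flick latency in 52°C water (10 s cutoff) recorded over 2 h, baseline first; experimenter blinded.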"}, "[7]": {"target": "T3, Opioid receptors; mu & delta", "test": "Displacement of [3H]-diprenorphine from human mu-delta opioid receptor heterodimer expressed in CHO cell membranes at high site fraction after 80 mins by scintillation counting analysis relative to control"}, "Mus musculus [8]": {"system": "Mus musculus", "test": "Reduction in morphine dependence expression in acute morphine dependence ICR mouse model assessed as reduction in GI output at 1 nmol, icv up to 20 mins", "assay_type": "functional, organism-based", "in_short": "(§3)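 Acute dependence: morphine 100 mg/kg sc, then naloxone 10 mg/kg ip 4 h later. 1 nmol icv or vehicle given 5 min before naloxone; one control arm had no naloxone. Mice observed 20 min in plexiglass cylinders; jumps counted, then urine and feces weighed.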"}, "[9]": {"target": "T2, Delta-type opioid receptor", "test": "Displacement of [3H]-diprenorphine from human DOR expressed in CHO cell membranes after 80 mins by scintillation counting analysis", "details": "cho", "in_short": "as §1"}, "[10]": {"target": "Kappa-type opioid receptor (Homo sapiens) (UniProt P41145)", "sequence (P41145 whole entry)": "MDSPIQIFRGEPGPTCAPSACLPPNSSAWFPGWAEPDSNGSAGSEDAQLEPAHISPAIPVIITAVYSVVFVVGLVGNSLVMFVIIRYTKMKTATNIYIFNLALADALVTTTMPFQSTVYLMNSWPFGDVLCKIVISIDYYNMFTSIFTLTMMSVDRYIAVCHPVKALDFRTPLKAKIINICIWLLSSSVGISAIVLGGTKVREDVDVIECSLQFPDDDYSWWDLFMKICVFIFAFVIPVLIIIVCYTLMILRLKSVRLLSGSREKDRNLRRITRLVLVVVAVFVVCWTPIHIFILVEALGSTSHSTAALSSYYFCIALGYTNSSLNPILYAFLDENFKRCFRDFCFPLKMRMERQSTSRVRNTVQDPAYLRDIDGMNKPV", "test": "Antagonist activity at human KOR expressed in CHO cell membranes assessed as inhibition of U50488-induced [35S]-GTPgammaS binding preincubated for 5 mins followed by U50488 and [35S]-GTPgammaS addition measured after 80 mins", "assay_type": "functional", "in_short": "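KOR-CHO membranes (human receptor, N-terminal tag), antagonist concentration curve preincubated 5 min, then 1 µM U50,488 plus 0.1 nM 35S-GTPγS added. Incubated 30°C, 80 min; filtration and scintillation counting. Vehicle 0.1% DMSO in assay buffer with 0.1% BSA. Normalized to agonist alone (100%) and vehicle (0%). One-site curve fit; N = 3 independent experiments in duplicate.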"}, "Mus musculus [11]": {"system": "Mus musculus", "test": "Antinociceptive activity in CD1 mouse assessed as reduction in DAMGO-induced nociception up to10 nmol, icv pretreated for 5 mins followed by DAMGO injection measured up to 2 hrs by tail flick assay", "assay_type": "functional, organism-based"}, "[12]": {"target": "T3, Opioid receptors; mu & delta", "test": "Antagonist activity at human mu-delta opioid receptor heterodimer expressed in CHO cell membranes assessed as inhibition of CYM51010-induced [35S]-GTPgammaS binding at high site fraction preincubated for 5 mins followed by CYM51010 and [35S]-GTPgammaS addition measured after 80 mins relative to control", "assay_type": "functional", "in_short": "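35S-GTPγS coupling in MDOR-CHO membranes: 5 min antagonist pre-incubation, then 1 µM CYM51010 plus 0.1 nM 35S-GTPγS, 30°C for 80 min, filtration and scintillation read. A 3-variable 2-site antagonist fit gave FHIGH, the fraction of the high-potency site. N = 3-4 independent experiments.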"}, "[13]": {"target": "T3, Opioid receptors; mu & delta", "test": "Antagonist activity at human mu-delta opioid receptor heterodimer expressed in CHO cell membranes assessed as inhibition of CYM51010-induced [35S]-GTPgammaS binding at high site fraction preincubated for 5 mins followed by CYM51010 and [35S]-GTPgammaS addition measured after 80 mins", "assay_type": "functional", "in_short": "as §2"}, "Mus musculus [14]": {"species_on_record": "Mus musculus", "test": "Antinociceptive activity in CD1 mouse assessed as reduction in morphine-induced nociception at 10 nmol pretreated for 5 mins followed by morphine injection measured up to 2 hrs by tail flick assay", "assay_type": "functional, organism-based", "in_short": "(§4)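 Male CD-1 mice received 10 nmol icv (vehicle 2% DMSO/10% Tween80/88% water), 5 min before sc agonist. SNC80 was 10 mg/kg in 20% DMSO/10% Tween80/70% saline; morphine was given in saline. 52°C tail flick, 10 s cutoff, recorded over a 2 h time course; experimenter blinded.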"}, "Homo sapiens [15]": {"species_on_record": "Homo sapiens", "test": "Selectivity ratio of IC50H for human mu-delta opioid receptor heterodimer expressed in CHO cell membranes to IC50 for human DOR expressed in CHO cell membranes", "assay_type": "cell-based"}, "Mus musculus [16]": {"system": "Mus musculus", "test": "Antinociceptive activity in CD1 mouse assessed as reduction in DSLET-induced nociception up to 10 nmol, icv pretreated for 5 mins followed by DSLET injection measured up to 2 hrs by tail flick assay", "assay_type": "functional, organism-based"}, "Mu-type opioid receptor [17]": {"target": "T1, Mu-type opioid receptor", "test": "Antagonist activity at human MOR expressed in CHO cell membranes assessed as inhibition of CYM51010-induced [35S]-GTPgammaS binding preincubated for 5 mins followed by CYM51010 and [35S]-GTPgammaS addition measured after 80 mins", "assay_type": "functional", "details": "cho", "in_short": "as §2"}, "Mus musculus [18]": {"system": "Mus musculus", "test": "Reduction in morphine dependence expression in acute morphine dependence ICR mouse model assessed as inhibition of naloxone-precipitated jumping behavior at 1 nmol, icv administered 5 mins prior to naloxone injection measured up to 20 mins relative to control", "assay_type": "functional", "set-up": "scale not given: the % may be the effect or the level left", "in_short": "as §3"}, "Mus musculus [19]": {"species_on_record": "Mus musculus", "test": "Antinociceptive activity in CD1 mouse assessed as reduction in SNC80-induced nociception at 10 nmol pretreated for 5 mins followed by SNC80 injection measured up to 2 hrs by tail flick assay", "assay_type": "functional, organism-based", "in_short": "as §4"}, "Mus musculus [20]": {"system": "Mus musculus", "test": "Reduction in morphine dependence expression in acute morphine dependence ICR mouse model assessed as reduction in jumping behavior at 1 nmol, icv up to 20 mins", "assay_type": "functional, organism-based", "in_short": "as §3"}}, "note": "Calls of active or inactive are those of the source."}
{"smiles": "N[C@@H](Cc1ccc(O)cc1)C(=O)N1Cc2ccccc2C[C@@H]1C(=O)NCC(=O)NCCCCC(=O)N[C@H](CCCCNC(=O)CCCCNC(=O)CNC(=O)[C@@H](Cc1cccc2ccccc12)NC(=O)[C@H](Cc1ccccc1)NC(=O)[C@@H]1CCCN1C(=O)[C@@H](N)Cc1ccc(O)cc1)C(=O)O", "values": [{"measurement": "A50", "setting": "Mus musculus [1]", "result": 2.04, "unit": "nmol"}, {"measurement": "Activity", "setting": "Mus musculus [1]", "result": "Dose-dependent effect"}, {"measurement": "Ratio Ki", "setting": "Homo sapiens [2]", "result": 133}, {"measurement": "Ki", "setting": "Mu-type opioid receptor [3]", "result": "> 1000", "unit": "nM"}, {"measurement": "IC50", "setting": "[4]", "result": 76, "unit": "nM"}, {"measurement": "IC50", "setting": "[5]", "result": 153, "unit": "nM"}, {"measurement": "Activity", "setting": "Mus musculus [6]", "result": "Non-Toxic"}, {"measurement": "Imax", "setting": "[7]", "result": 11, "unit": "%"}, {"measurement": "Activity", "setting": "Mus musculus [8]", "result": "Active"}, {"measurement": "Ki", "setting": "[9]", "result": 84, "unit": "nM"}, {"measurement": "inhibition", "setting": "[10]", "result": "inactive"}, {"measurement": "Activity", "setting": "Mus musculus [11]", "result": "inactive"}, {"measurement": "Imax", "setting": "[12]", "result": 39, "unit": "%"}, {"measurement": "IC50H", "setting": "[13]", "result": 0.85, "unit": "nM"}, {"measurement": "IC50L", "setting": "[13]", "result": "> 1000", "unit": "nM"}, {"measurement": "Activity", "setting": "Mus musculus [14]", "result": "Active"}, {"measurement": "Ratio IC50", "setting": "Homo sapiens [15]", "result": 89}, {"measurement": "Activity", "setting": "Mus musculus [16]", "result": "inactive"}, {"measurement": "IC50", "setting": "Mu-type opioid receptor [17]", "result": "> 1000", "unit": "nM"}, {"measurement": "Activity", "setting": "Mus musculus [18]", "result": 53.2, "unit": "%"}, {"measurement": "Activity", "setting": "Mus musculus [19]", "result": "inactive"}, {"measurement": "Activity", "setting": "Mus musculus [20]", "result": "inactive"}]}
